Experimental data from ChEMBL document CHEMBL1671684, “In vitro resistance profile of the hepatitis C virus NS3/4A protease inhibitor TMC435” (Antimicrob Agents Chemother, 2010).

Assays:
Hepatitis C virus [1] = experiment: Antiviral activity against Hepatitis C virus subtype 1b expressing NS3 F43S mutant infected in HuH7 cells after 48 hrs by luciferase reporter assay; format: functional, organism-based, Hepacivirus hominis; details: genotype 1b, Huh-7, 48 h
Outline: (§1)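 Genotype 1b con1 subgenomic bicistronic replicon (clone ET) with luciferase reporter and adaptive mutations E1202G, T1280I, K1846T, carrying site-directed NS3 single or double mutations. 10 μg wild-type or mutant replicon RNA electroporated into Huh7-lunet cells, seeded 4,000 cells/well over a nine-point inhibitor dilution series, 48 h at 37°C, 5% CO2, then luminescence read. EC50 taken as median of individual experiments; fold change relative to parental replicon EC50.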

Hepatitis C virus [2] = experiment: Antiviral activity against Hepatitis C virus subtype 1b expressing NS3 Q80G mutant infected in HuH7 cells after 48 hrs by luciferase reporter assay; format: functional, organism-based, Hepacivirus hominis; details: genotype 1b, Huh-7, 48 h; outline: as §1
Hepatitis C virus [3] = experiment: Antiviral activity against Hepatitis C virus subtype 1b expressing NS3 R109K mutant infected in HuH7 cells after 48 hrs by luciferase reporter assay; format: functional, organism-based, Hepacivirus hominis; details: genotype 1b, Huh-7, 48 h; outline: as §1
Hepatitis C virus [4] = experiment: Antiviral activity against Hepatitis C virus subtype 1b expressing NS3 S138T mutant infected in HuH7 cells after 48 hrs by luciferase reporter assay; format: functional, organism-based, Hepacivirus hominis; details: genotype 1b, Huh-7, 48 h; outline: as §1
Hepatitis C virus [5] = experiment: Antiviral activity against Hepatitis C virus subtype 1b expressing NS3 R155M mutant infected in HuH7 cells after 48 hrs by luciferase reporter assay; format: functional, organism-based, Hepacivirus hominis; details: genotype 1b, Huh-7, 48 h; outline: as §1
Hepatitis C virus [6] = experiment: Antiviral activity against Hepatitis C virus subtype 1b expressing NS3 R155T mutant infected in HuH7 cells after 48 hrs by luciferase reporter assay; format: functional, organism-based, Hepacivirus hominis; details: genotype 1b, Huh-7, 48 h; outline: as §1
Hepatitis C virus [7] = experiment: Antiviral activity against Hepatitis C virus subtype 1b expressing NS3 A156S mutant infected in HuH7 cells after 48 hrs by luciferase reporter assay; format: functional, organism-based, Hepacivirus hominis; details: genotype 1b, Huh-7, 48 h; outline: as §1
Hepatitis C virus [8] = experiment: Antiviral activity against Hepatitis C virus subtype 1b expressing NS3 A156T mutant infected in HuH7 cells after 48 hrs by luciferase reporter assay; format: functional, organism-based, Hepacivirus hominis; details: genotype 1b, Huh-7, 48 h; outline: as §1
Hepatitis C virus [9] = experiment: Antiviral activity against Hepatitis C virus subtype 1b expressing NS3 A156V mutant infected in HuH7 cells after 48 hrs by luciferase reporter assay; format: functional, organism-based, Hepacivirus hominis; details: genotype 1b, Huh-7, 48 h; outline: as §1
Hepatitis C virus [10] = experiment: Antiviral activity against Hepatitis C virus subtype 1b expressing NS3 D168N mutant infected in HuH7 cells after 48 hrs by luciferase reporter assay; format: functional, organism-based, Hepacivirus hominis; details: genotype 1b, Huh-7, 48 h; outline: as §1
Hepatitis C virus [11] = experiment: Antiviral activity against Hepatitis C virus subtype 1b expressing NS3 D168H mutant infected in HuH7 cells after 48 hrs by luciferase reporter assay; format: functional, organism-based, Hepacivirus hominis; details: genotype 1b, Huh-7, 48 h; outline: as §1
Hepatitis C virus [12] = experiment: Antiviral activity against Hepatitis C virus subtype 1b expressing NS3 D168A mutant infected in HuH7 cells after 48 hrs by luciferase reporter assay; format: functional, organism-based, Hepacivirus hominis; details: genotype 1b, Huh-7, 48 h; outline: as §1
Hepatitis C virus [13] = experiment: Antiviral activity against Hepatitis C virus subtype 1b expressing NS3 D168V mutant infected in HuH7 cells after 48 hrs by luciferase reporter assay; format: functional, organism-based, Hepacivirus hominis; details: genotype 1b, Huh-7, 48 h; outline: as §1
Hepatitis C virus [14] = experiment: Antiviral activity against Hepatitis C virus subtype 1b expressing NS3 D168I mutant infected in HuH7 cells after 48 hrs by luciferase reporter assay; format: functional, organism-based, Hepacivirus hominis; details: genotype 1b, Huh-7, 48 h; outline: as §1
Hepatitis C virus [15] = experiment: Antiviral activity against Hepatitis C virus subtype 1b expressing NS3 Q80K and R155K mutant infected in HuH7 cells after 48 hrs by luciferase reporter assay; format: functional, organism-based, Hepacivirus hominis; details: genotype 1b, Huh-7, 48 h; outline: as §1
Hepatitis C virus [16] = experiment: Antiviral activity against Hepatitis C virus subtype 1b expressing NS3 Q80R and R155K mutant infected in HuH7 cells after 48 hrs by luciferase reporter assay; format: functional, organism-based, Hepacivirus hominis; details: genotype 1b, Huh-7, 48 h; outline: as §1
Hepatitis C virus [17] = experiment: Antiviral activity against Hepatitis C virus subtype 1b expressing NS3 Q80R and D168E mutant infected in HuH7 cells after 48 hrs by luciferase reporter assay; format: functional, organism-based, Hepacivirus hominis; details: genotype 1b, Huh-7, 48 h; outline: as §1
Hepatitis C virus [18] = experiment: Antiviral activity against Hepatitis C virus subtype 1b expressing NS3 Q80H and D168E mutant infected in HuH7 cells after 48 hrs by luciferase reporter assay; format: functional, organism-based, Hepacivirus hominis; details: genotype 1b, Huh-7, 48 h; outline: as §1
Hepatitis C virus [19] = experiment: Ratio of EC50 for Hepatitis C virus subtype 1b expressing NS3 V36L mutant to EC50 for Hepatitis C virus subtype 1b expressing WT NS3 infected in HuH7 cells after 48 hrs by luciferase reporter assay; format: functional, Hepacivirus hominis, genotype 1b, Huh-7
Outline: (§2)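 Transient replicon assay: site-directed single or multiple NS3 mutations engineered into genotype 1b (con1, clone ET) subgenomic bicistronic replicon with luciferase reporter and adaptive mutations E1202G, T1280I, K1846T. Huh7-lunet cells electroporated with 10 μg wild-type or mutant replicon RNA, seeded 4,000 cells/well with nine-point inhibitor dilution; 48 h, 37°C, 5% CO2; luminescence read-out. EC50 as median of individual experiments; fold change versus parental replicon EC50.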

Hepatitis C virus [20] = experiment: Ratio of EC50 for Hepatitis C virus subtype 1b expressing NS3 Q80G mutant to EC50 for Hepatitis C virus subtype 1b expressing WT NS3 infected in HuH7 cells after 48 hrs by luciferase reporter assay; format: functional, Hepacivirus hominis, genotype 1b, Huh-7; outline: as §2
Hepatitis C virus [21] = experiment: Ratio of EC50 for Hepatitis C virus subtype 1b expressing NS3 R109K mutant to EC50 for Hepatitis C virus subtype 1b expressing WT NS3 infected in HuH7 cells after 48 hrs by luciferase reporter assay; format: functional, Hepacivirus hominis, genotype 1b, Huh-7; outline: as §2
Hepatitis C virus [22] = experiment: Ratio of EC50 for Hepatitis C virus subtype 1b expressing NS3 R155M mutant to EC50 for Hepatitis C virus subtype 1b expressing WT NS3 infected in HuH7 cells after 48 hrs by luciferase reporter assay; format: functional, Hepacivirus hominis, genotype 1b, Huh-7; outline: as §2
Hepatitis C virus [23] = experiment: Ratio of EC50 for Hepatitis C virus subtype 1b expressing NS3 R155Q mutant to EC50 for Hepatitis C virus subtype 1b expressing WT NS3 infected in HuH7 cells after 48 hrs by luciferase reporter assay; format: functional, Hepacivirus hominis, genotype 1b, Huh-7; outline: as §2
Hepatitis C virus [24] = experiment: Ratio of EC50 for Hepatitis C virus subtype 1b expressing NS3 R155T mutant to EC50 for Hepatitis C virus subtype 1b expressing WT NS3 infected in HuH7 cells after 48 hrs by luciferase reporter assay; format: functional, Hepacivirus hominis, genotype 1b, Huh-7; outline: as §2
Hepatitis C virus [25] = experiment: Ratio of EC50 for Hepatitis C virus subtype 1b expressing NS3 R155G mutant to EC50 for Hepatitis C virus subtype 1b expressing WT NS3 infected in HuH7 cells after 48 hrs by luciferase reporter assay; format: functional, Hepacivirus hominis, genotype 1b, Huh-7; outline: as §2
Hepatitis C virus [26] = experiment: Ratio of EC50 for Hepatitis C virus subtype 1b expressing NS3 A156S mutant to EC50 for Hepatitis C virus subtype 1b expressing WT NS3 infected in HuH7 cells after 48 hrs by luciferase reporter assay; format: functional, Hepacivirus hominis, genotype 1b, Huh-7; outline: as §1
Hepatitis C virus [27] = experiment: Ratio of EC50 for Hepatitis C virus subtype 1b expressing NS3 A156T mutant to EC50 for Hepatitis C virus subtype 1b expressing WT NS3 infected in HuH7 cells after 48 hrs by luciferase reporter assay; format: functional, Hepacivirus hominis, genotype 1b, Huh-7; outline: as §1
Hepatitis C virus [28] = experiment: Ratio of EC50 for Hepatitis C virus subtype 1b expressing NS3 A156V mutant to EC50 for Hepatitis C virus subtype 1b expressing WT NS3 infected in HuH7 cells after 48 hrs by luciferase reporter assay; format: functional, Hepacivirus hominis, genotype 1b, Huh-7; outline: as §1
Hepatitis C virus [29] = experiment: Ratio of EC50 for Hepatitis C virus subtype 1b expressing NS3 D168N mutant to EC50 for Hepatitis C virus subtype 1b expressing WT NS3 infected in HuH7 cells after 48 hrs by luciferase reporter assay; format: functional, Hepacivirus hominis, genotype 1b, Huh-7; outline: as §2
Hepatitis C virus [30] = experiment: Ratio of EC50 for Hepatitis C virus subtype 1b expressing NS3 Q80R and R155K mutant to EC50 for Hepatitis C virus subtype 1b expressing WT NS3 infected in HuH7 cells after 48 hrs by luciferase reporter assay; format: functional, Hepacivirus hominis, genotype 1b, Huh-7; outline: as §2

Row | Structure (SMILES) | EC50 (Hepatitis C virus [1]) [nM] | EC50 (Hepatitis C virus [2]) [nM] | EC50 (Hepatitis C virus [3]) [nM] | EC50 (Hepatitis C virus [5]) [nM] | EC50 (Hepatitis C virus [6]) [nM] | EC50 (Hepatitis C virus [7]) [nM] | EC50 (Hepatitis C virus [8]) [nM] | EC50 (Hepatitis C virus [9]) [nM] | EC50 (Hepatitis C virus [10]) [nM] | EC50 (Hepatitis C virus [11]) [nM] | EC50 (Hepatitis C virus [12]) [nM] | EC50 (Hepatitis C virus [15]) [nM] | Ratio EC50 (Hepatitis C virus [19]) | Ratio EC50 (Hepatitis C virus [20]) | Ratio EC50 (Hepatitis C virus [21]) | Ratio EC50 (Hepatitis C virus [22]) | Ratio EC50 (Hepatitis C virus [23]) | Ratio EC50 (Hepatitis C virus [24]) | Ratio EC50 (Hepatitis C virus [25]) | Ratio EC50 (Hepatitis C virus [26]) | other results
1 | CC(C)(C)NC(=O)N[C@H](C(=O)N1C[C@H]2[C@@H]([C@H]1C(=O)NC(CC1CCC1)C(=O)C(N)=O)C2(C)C)C(C)(C)C (stereo partly drawn) [BOCEPREVIR] | 333 | 127 | 33 | 792 | 5460 | 525 | 7230 | 9670 | 101 | 73 | 100 | 1080 | 1.6 | 1.2 | 1 | 5.7 | 1.4 | 51 | 20 | 3.5 | EC50 (Hepatitis C virus [4]): 16 nM; EC50 (Hepatitis C virus [13]): 83 nM; EC50 (Hepatitis C virus [14]): 279 nM; EC50 (Hepatitis C virus [16]): 680 nM; EC50 (Hepatitis C virus [17]): 62 nM; EC50 (Hepatitis C virus [18]): 20 nM; Ratio EC50 (Hepatitis C virus [27]): 65; Ratio EC50 (Hepatitis C virus [28]): 75; Ratio EC50 (Hepatitis C virus [29]): 1.9; Ratio EC50 (Hepatitis C virus [30]): 2.7
2 | COc1ccc2c(O[C@@H]3C[C@H]4C(=O)N[C@]5(C(=O)O)C[C@H]5/C=C\CCCCC[C@H](NC(=O)OC5CCCC5)C(=O)N4C3)cc(-c3csc(NC(C)C)n3)nc2c1 [CILUPREVIR] | 1 | 3 | 1.4 | 84 | 685 | 1.7 | 1070 | 1520 | 18 | 215 | 304 | 705 | 1 | 4.9 | 0.7 | 68 | 242 | 562 | 811 | 2.8 | EC50 (Hepatitis C virus [4]): 0.5 nM; EC50 (Hepatitis C virus [13]): 1810 nM; EC50 (Hepatitis C virus [14]): 20700 nM; EC50 (Hepatitis C virus [16]): 707 nM; EC50 (Hepatitis C virus [17]): 87 nM; EC50 (Hepatitis C virus [18]): 52 nM; Ratio EC50 (Hepatitis C virus [27]): 1344; Ratio EC50 (Hepatitis C virus [28]): 2085; Ratio EC50 (Hepatitis C virus [29]): 12; Ratio EC50 (Hepatitis C virus [30]): 772
3 | COc1ccc2c(O[C@@H]3C[C@H]4C(=O)N[C@]5(C(=O)NS(=O)(=O)C6CC6)C[C@H]5/C=C\CCCCN(C)C(=O)[C@@H]4C3)cc(-c3nc(C(C)C)cs3)nc2c1C [SIMEPREVIR] | 83 | 22 | 11 | 3.5 | 314 | 3 | 377 | 2150 | 79 | 5660 | 6360 | 4650 | 1.7 | 1.8 | 0.7 | 0.4 | 1.6 | 24 | 20 | 0.3 | EC50 (Hepatitis C virus [4]): 77 nM; EC50 (Hepatitis C virus [13]): 17900 nM; EC50 (Hepatitis C virus [14]): 23200 nM; EC50 (Hepatitis C virus [16]): 2850 nM; EC50 (Hepatitis C virus [17]): 5900 nM; EC50 (Hepatitis C virus [18]): 1360 nM; Ratio EC50 (Hepatitis C virus [27]): 44; Ratio EC50 (Hepatitis C virus [28]): 177; Ratio EC50 (Hepatitis C virus [29]): 6.6; Ratio EC50 (Hepatitis C virus [30]): 270
4 | CCC[C@H](NC(=O)[C@@H]1[C@H]2CCC[C@H]2CN1C(=O)[C@@H](NC(=O)[C@@H](NC(=O)c1cnccn1)C1CCCCC1)C(C)(C)C)C(=O)C(=O)NC1CC1 [TELAPREVIR] | 749 | 202 | 66 | 4110 | 22700 | 3110 | 20300 | 15500 | 147 | 102 | 46 | 2960 | 3.1 | 1.2 | 0.8 | 14 | 2.5 | 74 | 20 | 20 | Ratio EC50 (Hepatitis C virus [27]): 105; Ratio EC50 (Hepatitis C virus [28]): 112; Ratio EC50 (Hepatitis C virus [29]): 1.2
